Converted amounts (≈) assume the structure as drawn. The source made the active and inactive calls. The rule behind the calls is not given here.
Experiments:
Staphylococcus aureus [1] = experiment: Antibacterial activity against multidrug-resistant Staphylococcus aureus SA-1199B overexpressing NorA efflux transporter at 256 ug/mL after 18 hrs by microtiter plate method; type: functional, organism-based
Staphylococcus aureus [2] = experiment: Antibacterial activity against epidemic methicillin-resistant Staphylococcus aureus 15 expressing MecA at 256 ug/mL after 18 hrs by microtiter plate method; type: functional, organism-based
Staphylococcus aureus [3] = experiment: Antibacterial activity against Staphylococcus aureus RN4220 expressing MsrA efflux transporter at 256 ug/mL after 18 hrs by microtiter plate method; type: functional, organism-based
Procedure, shortened: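 Strain pre-grown on nutrient agar for 24 h at 37 °C. Inoculum matched to the 0.5 McFarland standard in normal saline and diluted to a final 5 × 10^5 cfu/mL in microtiter wells. Plates incubated 18 h at 37 °C. MIC taken as the lowest concentration with no bacterial growth, determined in duplicate.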

Staphylococcus aureus [4] = experiment: Antibacterial activity against methicillin-resistant Staphylococcus aureus XU212 expressing TetK efflux pump and MecA at 256 ug/mL after 18 hrs by microtiter plate method; type: functional, organism-based
Staphylococcus aureus [5] = experiment: Antibacterial activity against methicillin-susceptible Staphylococcus aureus ATCC 25923 after 18 hrs by microtiter plate method; type: functional; conditions: for MIC: ATCC 25923, 18 h
Procedure, shortened: (§1)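 Broth microdilution MIC. Strains were grown on nutrient agar for 24 h at 37 °C. Inoculum was made to the 0.5 McFarland standard in normal saline and diluted to a final 5 × 10^5 cfu/mL. Plates were incubated for 18 h at 37 °C. MIC was taken as the lowest concentration with no observed growth, determined in duplicate.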

Staphylococcus aureus [6] = experiment: Antibacterial activity against multidrug-resistant Staphylococcus aureus SA-1199B overexpressing NorA efflux transporter after 18 hrs by microtiter plate method; type: functional; procedure, shortened: as §1
Staphylococcus aureus [7] = experiment: Antibacterial activity against Staphylococcus aureus RN4220 expressing MsrA efflux transporter after 18 hrs by microtiter plate method; type: functional; conditions: for MIC: RN4220, 18 h; procedure, shortened: as §1
Staphylococcus aureus [8] = experiment: Antibacterial activity against methicillin-resistant Staphylococcus aureus XU212 expressing TetK efflux pump and MecA after 18 hrs by microtiter plate method; type: functional; procedure, shortened: as §1
Staphylococcus aureus [9] = experiment: Antibacterial activity against epidemic methicillin-resistant Staphylococcus aureus 15 expressing MecA after 18 hrs by microtiter plate method; type: functional; procedure, shortened: as §1

| SMILES | Activity (Staphylococcus aureus [1]) | Activity (Staphylococcus aureus [2]) | Activity (Staphylococcus aureus [3]) | Activity (Staphylococcus aureus [4]) | MIC (Staphylococcus aureus [5]) [mg/L] | MIC (Staphylococcus aureus [6]) [mg/L] | MIC (Staphylococcus aureus [7]) [mg/L] | MIC (Staphylococcus aureus [8]) [mg/L] | MIC (Staphylococcus aureus [9]) [mg/L] | further results |
| --- | --- | --- | --- | --- | --- | --- | --- | --- | --- | --- |
| CC(C)=C[C@@]1(O)C(=O)C(C)(C)C(=O)C(C)(C)[C@@H]1O[C@@H]1O[C@H](COC(=O)c2cc(O)c(O)c(O)c2)[C@@H](O)[C@H](O)[C@H]1O | inactive | inactive | inactive | inactive | – | – | – | – | – | – |
| CC(C)=C[C@]1(O)C(=O)C(C)(C)C(=O)C(C)(C)[C@@H]1O[C@@H]1O[C@H](COC(=O)c2cc(O)c(O)c(O)c2)[C@@H](O)[C@H](O)[C@H]1O | inactive | inactive | inactive | inactive | – | – | – | – | – | – |
| CC1(C)C=C2C(=O)C(C)(C)C(=O)C(C)(C)C2(O)OO1 (stereo not drawn) | – | – | – | – | – | – | – | – | – | Activity (Staphylococcus aureus [5]): inactive; Activity (Staphylococcus aureus [6]): inactive; Activity (Staphylococcus aureus [7]): inactive; Activity (Staphylococcus aureus [8]): inactive; Activity (Staphylococcus aureus [9]): inactive |
| CC(C)C[C@]1(O)C(=O)C(C)(C)C(=O)C(C)(C)[C@@H]1O[C@@H]1O[C@H](COC(=O)c2cc(O)c(O)c(O)c2)[C@@H](O)[C@H](O)[C@H]1O [GALLOMYRTUCOMMULONE A] | – | – | – | – | 128 (≈ 224 µM) | 256 (≈ 449 µM) | 128 (≈ 224 µM) | 256 (≈ 449 µM) | 128 (≈ 224 µM) | – |
| CC(C)CC1(O)C(=O)C(C)(C)C(O[C@@H]2O[C@H](COC(=O)c3cc(O)c(O)c(O)c3)[C@@H](O)[C@H](O)[C@H]2O)C(C)(C)C1=O (stereo partly drawn) [GALLOMYRTUCOMMULONE B] | – | – | – | – | 64 (≈ 112 µM) | 128 (≈ 224 µM) | 128 (≈ 224 µM) | 128 (≈ 224 µM) | 128 (≈ 224 µM) | – |
| CCn1cc(C(=O)O)c(=O)c2cc(F)c(N3CCNCC3)cc21 [NORFLOXACIN] | – | – | – | – | 1 (≈ 3.13 µM) | 32 (≈ 100 µM) | 2 (≈ 6.26 µM) | 4 (≈ 12.5 µM) | 0.5 (≈ 1.57 µM) | – |

From ChEMBL document CHEMBL1157252, “Antibacterial galloylated alkylphloroglucinol glucosides from myrtle (Myrtus communis)” (2006)
